Source: PubChem BioAssay (several laboratories)
DAT uptake mod = human DAT dopamine uptake with cocaine, either direction; Q01959; LLC-PK1 hDAT cells, [14C]-dopamine uptake with cocaine IC80; actives deviate in either direction; B-score at 10 µM; actives 1.3% (n = 110,000);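 active = Z score or B-score, a plate-position-corrected score, falls beyond the plate's 99.7% confidence bounds, in either direction; inactive = both scores lie inside the 99.7% bounds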;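 note: scored against the spread of the other compound wells on the same plate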
Target sequence (Q01959 whole entry, looked up): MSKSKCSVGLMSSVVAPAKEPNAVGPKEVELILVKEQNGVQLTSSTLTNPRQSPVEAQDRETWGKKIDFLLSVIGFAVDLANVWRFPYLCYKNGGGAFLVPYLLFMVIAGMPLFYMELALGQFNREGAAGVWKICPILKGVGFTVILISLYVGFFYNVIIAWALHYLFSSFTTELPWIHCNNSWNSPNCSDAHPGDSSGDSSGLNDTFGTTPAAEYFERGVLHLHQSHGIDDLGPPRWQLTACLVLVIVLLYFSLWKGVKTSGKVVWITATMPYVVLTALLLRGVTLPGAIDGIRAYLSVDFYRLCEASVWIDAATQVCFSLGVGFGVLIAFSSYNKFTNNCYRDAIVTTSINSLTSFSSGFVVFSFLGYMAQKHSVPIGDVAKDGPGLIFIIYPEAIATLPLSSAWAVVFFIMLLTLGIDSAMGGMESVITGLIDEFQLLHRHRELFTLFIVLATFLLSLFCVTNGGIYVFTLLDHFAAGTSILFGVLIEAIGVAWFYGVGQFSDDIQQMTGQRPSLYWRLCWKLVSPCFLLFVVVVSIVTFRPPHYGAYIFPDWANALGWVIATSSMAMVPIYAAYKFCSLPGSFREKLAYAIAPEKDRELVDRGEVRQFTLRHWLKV
AP ELISA ortho = orthogonal test for alternative complement pathway inhibitors; inhibition, % at 5 µM; actives 0.08% (n = 62,000); Human serum alternative complement pathway, LPS-coated ELISA, C3 deposition; tested in compound mixtures;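 active = inhibition above 30% in each of the two pooled mixtures holding the compound, so the lower value exceeds 30%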;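 note: 0% = serum in Mg-EGTA without compound and 100% = EDTA serum blank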
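Test system – human serum alternative complement pathway, C3 deposition on LPS-coated wells · Buffer or medium – diluted human serum in Mg2+-EGTA GVB++ · Compound dosing – 5 µM each compound, pools of ten, 50 µM per pool · Schedule – 1 h serum-compound exposure at 37 °C · Measured by – Anti-C3 ELISA, OD 450 nm · Read-out basis – percent inhibition of C3 deposition onto LPS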
WNV NS2B-NS3 inh = blocks West Nile virus NS2B-NS3 protease activity | AID 577 | z-score (concentration not given with the values) | WNV NS2B-NS3 protease, fluorogenic substrate Ex360/Em465; stronger effect = lower value | actives 0.18% (n = 65,000) | P06935; in the data active = z-score below about -3
D1 mod = D1 dopamine receptor (human) allosteric modulation | P21728 | B-score at 10 µM | AID 641 | HEK293 D1, CRE-luciferase, dopamine EC30 potentiation; actives deviate in either direction | actives 5.9% (n = 58,000);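 active = luminescence count or its row- and column-corrected plate score outside the 99.7% band of the plate's sample wells, on either side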
* marks the source's active call; other numbers are inactive results; x = not tested or not shown. The entries come from a sample that favours hits as a whole.

SMILES	DAT uptake mod	AP ELISA ortho	WNV NS2B-NS3 inh	D1 mod
C/C=C\C(=O)Nc1cccc(C2=NOC3(C2)C[C@H](C(N)=O)N(C(=O)[C@H]2CCC(=O)N2)C3)c1 (stereo partly specified)	-0.03	x	x	x
CCn1nnnc1SCC(=O)NCc1ccco1	-8.8*	-20	2.6	-0.1
CC(C)(C)c1ccc(Cn2nnc3c(=O)[nH]c(C4CCN(C(=O)Cc5cccs5)CC4)nc32)cc1	3.3*	11	-1.1	0.62
O=c1oc(-c2ccco2)nc2ccccc12	-0.19	10	-1.3	0.29
Cc1nn(Cc2ccc(F)cc2)c(C)c1NC(=O)c1cnn2c1NC(c1cccs1)CC2C(F)(F)F (stereo unspecified)	2.9*	x	x	x
CCSc1nnc2n(-c3ccc(OC)cc3)c(=O)c3c4c(sc3n12)CCCC4	-8*	x	x	x
C#CCNC(=O)C1=C[C@H](c2ccc(Br)cc2)C[C@H](OCc2ccc(CO)cc2)O1	0.21	x	x	x
O=C(Nc1ccc2c(c1)OCCO2)C1CCC1	-0.35	-3	-0.67	0.006
Cc1cc(N2CCC(N(C)C3CCCC3)CC2)nc2cc(O)ccc12	0.27	14	1.1	x
CCc1cccc2c(C#N)cn(CC(=O)NCc3ccco3)c12	-0.86	1	-3.9*	-0.29
CCOc1cc(CNCc2ccncc2)cc(Br)c1OCc1ccccc1F	2.1	x	x	x
CC(C)c1ccc2oc(=O)cc(CN3CCN(c4ccc(F)cc4)CC3)c2c1	-0.072	40*	-0.96	0.059
Cc1cc(Nc2cc(Cl)nc(Sc3ccc(NC(=O)C4CC4)cc3)n2)n[nH]1	-2.6*	x	x	x
CCCOc1ccc(/C(O)=C2/C(=O)C(=O)N(CCN(CC)CC)C2c2ccncc2)cc1 (stereo unspecified)	x	10	-0.9	-0.42
CCOc1cccc(-c2cc(-c3n[nH]c(=S)n3CC)c3ccccc3n2)c1	2.4*	x	x	x
Cn1c(=O)n(C)c2cc(NC(=O)CCl)ccc21	-0.67	x	x	x
N#Cc1cccc(-c2cn(S(=O)(=O)c3ccc(Cl)cc3)nc2N)c1	-0.06	3	-0.3	-0.65
Cc1cc(C(=O)CSc2nc3ccccc3[nH]2)c(C)n1C	1.3	0	0.53	-2.9*
O=C(NCCSCc1ccc(Cl)cc1Cl)c1ccc(CN2CCOCC2)cc1	3.2*	x	x	x
CCOc1cc(-c2ccccc2)nc(N)n1	1.3	12	-0.89	8.2*
CCOC(=O)N1CCN(S(=O)(=O)c2cc(Br)cnc2N)CC1	-0.58	-1	0.73	-3.3*
Cc1cccc(NC(=O)Cn2nnc(-c3cccs3)n2)c1C	-0.53	-25	0.67	-1.1
Cc1ccc2c(C)nc(NC3=NCN(CCc4ccccc4)CN3)nc2c1	x	-18	-0.62	-2.2
CC(C)=NOCc1ccc(-c2cn([C@@H]3COC[C@H]3O)nn2)cc1	0.8	x	x	x
Cc1sc(NC(=O)c2ccco2)nc1-c1ccc2c(c1)CC(C)N2C(=O)C1CC1 (stereo unspecified)	-0.59	8	0.77	-3.6*
SMILES	DAT uptake mod	AP ELISA ortho	WNV NS2B-NS3 inh	D1 mod
Cc1ccc(Cn2nnc3c(=O)[nH]c(C4CCCN(C(=O)Nc5ccc(F)cc5F)C4)nc32)cc1 (stereo unspecified)	3.2*	x	x	x
O=C(NC(NC(=S)Nc1ccc(Cl)c(Cl)c1)C(Cl)(Cl)Cl)c1ccco1 (stereo unspecified)	-3.8*	x	x	x
O=C(CSc1ncnc2c1nnn2-c1ccc(F)cc1)N1CCN(c2ccccc2)CC1	x	-2	-0.4	x
Cc1c(C(=O)Nc2ccncc2)sc2nc(-c3ccccc3)cn12	-0.01	10	-0.41	-4.5*
C=CCn1c(SCC(=C)C)nc2c1c(=O)[nH]c(=O)n2C	-0.69	16	-0.32	6.6*
CC1CCCN(C(=O)CSc2nnc3n(C4CCCC4)c(=O)c4ccccc4n23)C1 (stereo unspecified)	3.1*	35*	0.58	1.1
O=C(NC(Cc1ccccc1)c1ccc2c(c1)OCCCO2)c1ccccc1F (stereo unspecified)	2.6*	x	x	x
COc1ccc(-c2nnc(SCC(=O)N(Cc3ccccc3)C(C)(C)C)o2)cc1OC	-0.56	16	-0.58	0.34
CC1(OC(=O)c2ccc(Cl)nc2)C(=O)C=C2C=C(c3ccc(C#N)cc3)OC=C2C1=O (stereo unspecified)	-0.013	x	x	x
CCOc1ccc(CN(C(=O)c2ccco2)C2CCS(=O)(=O)C2)cc1 (stereo unspecified)	0.0071	-13	1.2	0.46
Cc1cc(NC(=O)CSc2nnc(-c3ccoc3C)o2)no1	2.6*	-5	-0.13	1.3
CCOC(=O)C1CCN(S(=O)(=O)c2ccc(C(=O)OC)cc2)CC1	0.064	6	-5.5*	-0.92
CCOC(=O)c1c(NC(=O)Cc2cccs2)sc(C(=O)NC2CCCC2)c1C	-1.5	x	x	x
COC(=O)c1ccc(CSc2nc3ccccc3c(=O)n2CC(C)C)o1	-0.12	x	x	x
CCCn1c(C)cc(C(=O)CN2C(=O)c3ccccc3C2=O)c1C	x	7	-0.55	-0.54
Cc1ocnc1C(=O)Nc1ccc(Cl)cc1	1.9	12	-0.12	-1.9*
